The values below come from ChEMBL document CHEMBL4270516, “Screening serine/threonine and tyrosine kinase inhibitors for histidine kinase inhibition” (Bioorg Med Chem, 2018).

In experiment [1] the test system is Thermotoga maritima. Put plainly: Induction of Thermotoga maritima HK853 aggregation up to 500 uM in presence of glutaraldehyde by PAGE analysis.
Experiment [2] concerns Sensor histidine kinase VicK/WalK (Streptococcus pneumoniae). The experiment can be described thus: Induction of Streptococcus pneumoniae VicK aggregation up to 500 uM in presence of glutaraldehyde by PAGE analysis.
Experiment [3] is described as follows: Inhibition of ADP-BODIPY binding to Thermotoga maritima HK853 in presence of Triton X-100 by fluorescence polarization assay.
Experiment [4] relates to Thermotoga maritima. Put plainly: Inhibition of ADP-BODIPY binding to Thermotoga maritima HK853 at 100 uM by fluorescence polarization assay.
A short description of experiment [5]: Inhibition of ADP-BODIPY binding to Thermotoga maritima HK853 by fluorescence polarization assay.
Experiment [6] can be described thus: Inhibition of Thermotoga maritima HK853 autophosphorylation using compound at non-aggregating concentration after 30 mins in presence of [gamma-33P]-ATP by phosphorescence-based assay. The method, boiled down:
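Coupled competition-aggregation assay with HK853 (T. maritima) and VicK (S. pneumoniae); enzymatic autophosphorylation followed with [γ-33P]ATP.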

Experiment [7] deals with Pseudomonas aeruginosa. The experiment can be described thus: Antibiofilm activity against methicillin-sensitive Pseudomonas aeruginosa PAO1 at 112.5 to 500 uM after 18 hrs by crystal violet staining-based assay. The class given is functional, organism-based. Put shortly:
(§1)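 Biofilm formation by S. aureus and P. aeruginosa quantified by crystal violet staining, compared against DMSO-treated bacteria.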

Experiment [8] can be described thus: Inhibition of ADP-BODIPY binding to Thermotoga maritima HK853 after day 2 by fluorescence polarization assay. For orientation: In fluorescence polarisation assays a small probe gives low polarisation when free and higher when bound to something large.
Experiment [9] relates to Staphylococcus aureus. Put plainly: Antibiofilm activity against methicillin-sensitive Staphylococcus aureus MSSA 447 at 112.5 to 500 uM after 18 hrs by crystal violet staining-based assay. The class given is functional, organism-based. The method, boiled down:
as §1

The test system of experiment [10] is Pseudomonas aeruginosa. Put plainly: Bactericidal activity against methicillin-sensitive Pseudomonas aeruginosa PAO1 at 400 uM after 18 hrs by resazurin-dye based fluorescence assay. The class given is functional, organism-based. Put shortly: (§2)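 Viability of methicillin-sensitive S. aureus and P. aeruginosa after treatment, judged by optical density and resazurin indicator dye relative to a DMSO control.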
In general terms: Alamar Blue is a resazurin reagent that responds to reducing activity.

Experiment [11] has as its system Staphylococcus aureus. Put plainly: Bactericidal activity against methicillin-sensitive Staphylococcus aureus MSSA 447 at 400 uM after 18 hrs by resazurin-dye based fluorescence assay. The format is functional, organism-based. The method, boiled down:
as §2

Experiment [12] in a line: Inhibition of ADP-BODIPY binding to Thermotoga maritima HK853 after day 1 by fluorescence polarization assay.

Active and inactive are the calls of the source. The rule behind the calls is not given here. A value given as a limit tells only on which side of the number the result lay.

Take `O=[N+]([O-])c1ccc2c(c1)C(c1ccccc1Cl)=Nc1c[nH]nc1N2`: the result in experiment [1] and in experiment [2] was Active. For the same compound, the IC50 (in general, the concentration needed to halve the response being measured) in [3] came to 160 µM; in experiment [5], 26.2 µM. Besides, the inhibition (in general, the drop in the measured response relative to a control, in per cent) in [4] was determined as 98.1%.

With `O=C1C(c2c[nH]c3ccccc23)=C(c2c[nH]c3ccccc23)C(=O)N1O`, the result in experiment [1] and in [2] was Active. Besides, the results for the IC50 in [3] and in [5] were more than 300 µM and 96 µM, respectively. In experiment [4], this compound gave an inhibition of 81.2%.

For `Cn1cc(C2=C(c3cccc(NCC(O)CO)c3)C(=O)NC2=O)c2cc(Cl)ccc21` (stereo unspecified), the result in experiment [1] and in experiment [2] was Active. Further, the figures for the IC50 in [3] and in experiment [5] were 24.4 µM and 21.9 µM, respectively. Moreover, the inhibition in experiment [4] stood at 79.2%.

In [4], `Fc1ccc(-c2c(-c3ccncc3)[nH]c3cccnc23)cc1` had an inhibition of 6.5%.

In experiment [4], `Fc1ccc(-c2c(-c3ccncc3)n(CCN3CCOCC3)c3cccnc23)cc1` displayed an inhibition of 4.8%.

In turn, `Cn1c(-c2ccncc2)c(-c2ccc(F)cc2)c2ncccc21` displayed an inhibition in [4] of 15%.

Consider `Nc1ncnc2c1ncn2[C@@H]1O[C@H](COP(=O)(O)OP(=O)(O)NP(=O)(O)O)[C@@H](O)[C@H]1O`, for which the half-maximal inhibitory concentration (IC50) in [6] amounted to 48.2 µM.

As to `Nc1ncnc2c1ncn2[C@@H]1O[C@H](COP(=O)(O)OP(=O)(O)O)[C@@H](O)[C@H]1O` [ADENOSINE DIPHOSPHATE], in experiment [6], the IC50 is 13.7 µM.

In turn, `OCCn1c(-c2ccncc2)c(-c2ccc(F)cc2)c2ncccc21` showed an inhibition in experiment [4] of 5.8%.

As to `CONC1=NC(=O)/C(=C/c2ccc3ncccc3c2)S1`, the half-maximal inhibitory concentration (IC50) in experiment [3] was 27.1 µM; in [6], 124 µM; in experiment [5], 21.6 µM. The same compound showed an inhibition in [4] of 90.1%.

Take `CNc1ncc2cc(Oc3ccc(F)cc3F)c(=O)n(C)c2n1`: the result in [1] and in experiment [2] was Active. Further, the IC50 in [3] came out at 15.2 µM; in [6], 106 µM; in [5], 19.1 µM. This compound gave an inhibition in experiment [4] of 74.7%.

Take `O=C1N=C(N[C@H](CO)c2ccccc2)S/C1=C\c1ccc2ncccc2c1`: the outcome in [1] and in experiment [2] was Active. Besides, the IC50 in [3] stood at 12 µM; in experiment [6], 282 µM; in experiment [5] it was 12 µM. Besides, the inhibition in experiment [4] was 65.5%.

For the compound `Cc1cc(C)c2c(n1)sc1c(N)ncnc12`, the IC50 in experiment [3] was 42.2 µM; in [6] it was 99 µM; in experiment [5], 38.3 µM. The compound further returned an inhibition in experiment [4] of 73.7%.

Consider `Fc1ccc(-c2c(-c3ccncc3)[nH]c3nccnc23)cc1`, for which the concentration for half-maximal inhibition (IC50) in [3] was 22.5 µM; in experiment [8], 6.26 µM; in [6] it was 101 µM; in experiment [5], 23.7 µM; in [12], 2.7 µM. In addition, the outcome in [7], in experiment [9], in experiment [10] and in [11] was inactive. For the same compound, the inhibition in experiment [4] was 79.9%.

Turning to `COc1cc[nH]c1/C=C1\C(=O)Nc2ccc([N+](=O)[O-])c(C3CC[C@@H](O)C3)c21` (stereo partly specified), the result in experiment [1] and in [2] was Active. In addition, the IC50 came out at 13 µM in experiment [3] and 12 µM in experiment [5]. In experiment [4], this compound came in with an inhibition of 66.3%.
